Compound activity (PubChem BioAssay)
Hits are enriched below; roughly 1.7% of the tested compounds scored in any of these assays.
STEP block – inhibitors of human striatal-enriched phosphatase STEP. recombinant STEP, OMFP fluorogenic substrate, fluorescence. inhibition, % at 20 µM. hit rate 0.25% among 360,000. AID 588621;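 active = inhibition at 20 µM, scaled per plate between control wells, above about 37%, limit read from the data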;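 also: 0% = DMSO with enzyme and substrate and 100% = substrate only without enzyme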
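System: STEP phosphatase, cell-free reaction; Buffer or medium: Bis-Tris pH 6.0 buffer with DTT, detergent; Incubation: 20 min at room temperature, dark; Measured by: fluorescence, 480/540 nm.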
LMPTP inh – LMPTP (human) inhibition; P24666; recombinant LMPTP-A, OMFP fluorogenic substrate, fluorescence intensity; inhibition, % at 20 µM; hit rate 0.22% among 360,000; AID 651560;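 active = compounds that cut the enzyme signal by at least half of the control window in the single-dose screen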;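 also: plate controls were DMSO wells with enzyme plus substrate for no effect and substrate without enzyme for full effect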
Target sequence (P24666 whole entry, looked up): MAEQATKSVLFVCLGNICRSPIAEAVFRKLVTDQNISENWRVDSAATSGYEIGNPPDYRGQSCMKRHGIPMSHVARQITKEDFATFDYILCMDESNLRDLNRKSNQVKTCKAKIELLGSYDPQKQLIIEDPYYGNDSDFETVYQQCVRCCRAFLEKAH
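Test system – LMPTP-A phosphatase enzyme · Quantity – 0.625 nM LMPTP-A final · Reagent – OMFP substrate, 400 µM final · Dosing – one test concentration per compound, 20 µM, with 3% DMSO overall · Timing – 50 min enzyme reaction at room temperature, protected from light · Detection – fluorescence intensity · Controls – substrate-only low control, DMSO enzyme-plus-substrate high control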
Scp1 inh – Scp-1 (human) phosphatase inhibition; Recombinant Scp1, phosphopeptide, malachite green phosphate absorbance; Q9GZU7; inhibition, % at 20 µM; hit rate 0.88% among 340,000;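 active = inhibition above about 50% at 20 µM, limit read from the data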;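 also: plate controls were DMSO wells with enzyme for no effect and wells lacking enzyme for full effect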
Target sequence (Q9GZU7 76-261 limits assumed): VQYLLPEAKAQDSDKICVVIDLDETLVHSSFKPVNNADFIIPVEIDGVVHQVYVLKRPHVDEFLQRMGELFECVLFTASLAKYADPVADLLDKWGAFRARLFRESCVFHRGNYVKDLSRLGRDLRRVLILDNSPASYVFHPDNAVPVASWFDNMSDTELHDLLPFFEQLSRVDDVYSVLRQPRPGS
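Material: truncated SCP-1 phosphatase (76-261aa) / Buffer or medium: 50 mM Tris acetate pH 5.5, 0.005% Tween-20, 10 mM MgCl2 / Compound dosing: one concentration, 20 µM, with 1.0% DMSO / Incubation: 45 min room-temperature reaction, 5 min colour, 30 min stabiliser / Detection: colorimetric free-phosphate detection, absorbance 630 nm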
DNMT1 inh – DNMT1 (human) enzyme inhibition. DNMT1 molecular beacon, Hinp1I cleavage, fluorescence. inhibition (reported as % activation of signal), % at 10 µM. AID 588458. P26358. hit rate 0.83% among 360,000; in the data active = inhibition above about 50%
SUMO1 PPI mod – SUMO1-SIM interaction modulation | P63165 | SUMO1 binding to a labelled peptide, TR-FRET, 1 h | inhibition, % at 20 µM | hit rate 0.33% among 360,000; in the data active = inhibition above about 37%
Target sequence (P63165 whole entry, looked up): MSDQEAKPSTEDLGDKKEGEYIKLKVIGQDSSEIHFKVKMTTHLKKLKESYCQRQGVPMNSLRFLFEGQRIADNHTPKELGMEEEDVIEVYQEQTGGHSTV
Scp1 confirm – Scp-1 (human) inhibition, single-dose confirmed | shares compounds with Scp1 inh | recombinant SCP-1 catalytic domain, phosphate release, malachite green absorbance | inhibition, % at 20 µM | hit rate 61% among 2,500 | AID 540281;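 also: plate controls were DMSO with enzyme for no effect and buffer wells lacking enzyme for full effect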
MG interference – counter-screen for Scp-1 inhibitors: colorimetric interference; apparent inhibition (interference), % at 20 µM; 2,500 tested, under 10 active; shares compounds with Scp1 inh; Colorimetric interference counterscreen, malachite green absorbance 630 nm;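 also: compounds added after enzyme reaction finished so only phosphate colour detection is probed; plate controls were DMSO wells with completed Scp-1 reaction for no effect and substrate wells lacking enzyme for full effect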
Scp-1 Tm shift – validation of human Scp-1 inhibitors by thermal shift binding; shares compounds with Scp1 inh; thermal shift relative to vanadate control, % at 40 µM; Recombinant SCP1, Sypro Orange thermal shift Tm; hit rate 25% among 1,500;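 active = substances whose mean melting-temperature shift, as a percentage of the reference inhibitor's shift, reaches about 5.3%, limit read from the data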;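 also: 0% = Tm of DMSO wells and 100% = Tm with sodium orthovanadate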
Starred values were filed as active, the others as inactive; x = no result shown.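 The calls were made as follows, unless noted: active = inhibition of at least 30% at 20 µM; inactive = the rest.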

SMILES	STEP block	LMPTP inh	Scp1 inh	DNMT1 inh	SUMO1 PPI mod	Scp1 confirm	MG interference	Scp-1 Tm shift
Cc1cc(C(=O)N/N=C/c2ccc(-c3ccccc3Cl)o2)n[nH]1	10	16	60*	36	0	58*	-17	-8
C[C@H](CO)N1C[C@H](C)[C@@H](CN(C)Cc2ccncc2)Oc2c(NS(=O)(=O)c3cn(C)cn3)cccc2C1=O	0	-1	57*	4	0	4	-9	x
C[C@H](CO)N1C[C@H](C)[C@@H](CN(C)Cc2ccc(-c3ccccc3)cc2)Oc2c(NS(=O)(=O)c3cn(C)cn3)cccc2C1=O	-1	-1	69*	-5	5	-7	-15	x
O=C(O)CCSc1nnc(SCC(=O)NC2CCS(=O)(=O)C2)s1 (stereo unspecified)	-3	0	101*	4	3	-11	-19	x
O=C(CCN1C(=O)/C(=C/c2ccc(F)cc2)SC1=S)Nc1cc([N+](=O)[O-])ccc1O	15	13	64*	1	-4	50*	-15	7.2*
O=C(Nc1nc2ccccc2s1)C1CCN(S(=O)(=O)c2cc([N+](=O)[O-])ccc2Cl)CC1	7	7	68*	28	-11	64*	-9	11*
COc1ccccc1CNS(=O)(=O)c1ccc2[nH]cc(C(=O)O)c(=O)c2c1	18	1	55*	86*	4	47*	-2	0
COc1ccc(C(CNC(=O)COc2ccccc2C)N2CCCCC2)cc1 (stereo unspecified)	0	0	1	0	0	x	x	x
C=CCSc1nnc(NC(=O)CSc2nc(CCC)cc(=O)[nH]2)s1	-2	-1	53*	-1	0	7	-5	x
O=C(c1ccc([N+](=O)[O-])cc1)N1CCN(C(=O)c2ccco2)CC1	-3	-3	9	1	-26	x	x	x
CCCc1nc2sc3c(SCC(=O)NCc4ccco4)ncnc3c2c2c1CCC2	21	4	82*	91*	7	59*	-18	2
COCCN1C(=O)c2ccccc2C(C(=O)NCCN(C)C)C1c1ccc(F)cc1 (stereo unspecified)	-2	-1	5	4	-4	x	x	x
CCCSC1=N/C(=C\c2ccc([N+](=O)[O-])o2)C(=O)S1	31	45	60*	93*	62*	72*	-17	11*
C[N+]1(CCOS(=O)C23CC4CC(CC(C4)C2)C3)CCOCC1 (stereo unspecified)	-3	-2	105*	0	3	-5	-7	x
COc1cccc(-c2nc(CS(=O)(=O)CC(=O)NCCN3CCOCC3)c(C)o2)c1	-2	0	-1	3	2	x	x	x
CC1CCc2c(sc(NC(=O)C3c4ccccc4Oc4ccccc43)c2C(N)=O)C1 (stereo unspecified)	3	1	-4	-10	-2	x	x	x
CCCCC1(C)OC(=O)C(=Cc2ccc(-c3ccc(Cl)c(C(=O)O)c3)o2)C(=O)O1 (stereo unspecified)	11	0	60*	37	17	45*	-12	-28
N#Cc1c(Cl)nc(N/N=C/c2ccccc2)c(Cl)c1Cl	-3	-1	-7	1	-1	x	x	x
Nc1cc(=O)[nH]c(SCC(=O)Nc2ccc(N3CCCCC3)cc2)n1	1	-1	-10	6	4	x	x	x
C[C@@H]1NC(=O)c2cc([N+](=O)[O-])cc(I)c2OCC[C@@H](C(=O)NC(CC(=O)O)C(N)=O)NC(=O)[C@H](CCC(=O)O)NC1=O (stereo partly specified)	x	x	50*	x	x	53*	-13	-4
O=C(O)c1ccc([N+](=O)[O-])c(CS(=O)(=O)c2ccc(Cl)cc2)c1	-1	-1	66*	-1	0	4	-15	x
CC(C)(O)C#Cc1ccc(C(=O)N2CCN(c3ccc(Cl)cc3)CC2)cc1	-1	0	-3	2	2	x	x	x
CC(C)CCNC(=O)C1CCN(S(=O)(=O)c2ccc3nc4c(c(C(=O)O)c3c2)CCCCC4)CC1	-2	-1	-8	-1	0	x	x	x
O=C(Cn1c2[n+](c3ccc(C(F)(F)F)cc31)CCCCC2)Nc1ccccc1	-2	-2	62*	6	0	-18	-10	x
Cc1ccc2c(=O)c(C(=O)c3ccc(F)cc3)cn(CC(=O)NCc3ccco3)c2n1	6	1	61*	15	6	52*	-15	-2
SMILES	STEP block	LMPTP inh	Scp1 inh	DNMT1 inh	SUMO1 PPI mod	Scp1 confirm	MG interference	Scp-1 Tm shift
O=C(/C=C/c1ccc(Cl)c([N+](=O)[O-])c1)Nc1ccc(NC(=O)c2ccco2)cc1	0	1	-1	10	1	x	x	x
CC(C(=O)NCCC1=CCCCC1)c1ccc([N+](=O)[O-])cc1 (stereo unspecified)	0	-1	-10	2	-13	x	x	x
O=C(O)COc1ccc(Br)cc1/C=N/O	11	3	60*	19	0	52*	-3	-14
CC(C[N+](C)(C)C)OC(=O)C1(c2ccccc2)CCCC1 (stereo unspecified)	-3	-2	63*	0	3	-20	-16	x
CNC(=O)c1ccc(CN(C)C(=O)c2cccc(S(=O)(=O)N3CCc4ccccc4C3)c2)cc1	-4	0	x	1	-1	x	x	x
Cc1ccc(C)c2c3c([nH]c12)-c1nonc1CC3	-4	-1	-10	-2	-13	x	x	x
O=C(COC(=O)c1cc(-c2ccccc2Cl)nc2ccccc12)Nc1ncc(C(F)(F)F)cc1Cl	3	2	50*	24	5	36*	-8	-10
Cc1cccc2sc(NC(=O)C3CCCO3)nc12 (stereo unspecified)	-3	0	13	3	-4	x	x	x
Cc1csc(=O)n1CC(=O)OCC(=O)Nc1cc([N+](=O)[O-])ccc1Cl	-2	0	1	2	-32	x	x	x
COc1cccc(CN(C)C(=O)CC[C@H]2O[C@@H](n3ccc(=O)[nH]c3=O)[C@H](O)[C@@H]2O)c1	1	-1	x	10	6	x	x	x
CCC(=O)Nc1cccc(-c2nnc(SCC(=O)NCc3ccco3)n2C)c1	0	-3	98*	1	-1	6	-7	x
Cc1cccc(OCC(=O)NCC(=O)N=Nc2c(O)[nH]c3ccc([N+](=O)[O-])cc23)c1	25	2	59*	11	-10	17	-8	x
